# Compound activity: PubChem, several laboratories
# Only some compounds are listed: those with a hit (about 2.6% of all), similar ones and a draw of the others.
# MT stabilizer – microtubule stabilizers in HeLa cells, primary screen, imaging, high-content imaging | % tubulin-high responders, % at 10 µM | HeLa tubulin immunostaining HCS, 24 h; share of cells brighter than vehicle mean+2SD | 0.83% of 200,000 active | AID 2205, 2009;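 active = plate Z-score above 3 for both tubulin-high and condensed-nucleus cell shares, with cell loss under 80%, at 10 µM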;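 also: anti alpha tubulin signal scored within the nucleus-defined area of each cell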
# NPY1 pot ag – NPY-Y1 receptor potentiators or agonists, primary screen, cell-based | Neuropeptide Y receptor type 1 (Homo sapiens), P25929 | NPY-Y1 expressing cells, potentiator/agonist activation | activation, % at 3.6 µM | 0.37% of 220,000 active; in the data active = activation above about 33%, passing the limit was not always enough;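 also: cells stimulated with NPY at EC10 then isoproterenol at EC100; 0% = low agonist plus stimulus and 100% = saturating agonist plus stimulus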
# bCat nuc transl – modulators of beta-catenin nuclear translocation, primary screen, imaging, HeLa cells, immunofluorescence, high-content. 0.3% of 190,000 active. nuclear translocation activity, % at 5 µM. AID 1665, 2009;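 active = nuclear translocation activity above 50% at 5 µM, with a well cell count of 50 or more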;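 also: per-cell ratio of nuclear to cytoplasmic median beta-catenin stain intensity; plate controls were DMSO negative control for no effect and GSK-3 inhibitor IX positive control for full effect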
#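 Test system: HeLa cells, endogenous beta-catenin; Compound: single 5 µM dose plus 0.02–20 µM confirmation series; Times: compound exposure 24 h at 37°C; Signal: fluorescence imaging of beta-catenin antibody stain plus DAPI; Read-out: % activation, nuclear-to-cytoplasmic median beta-catenin signal ratio per cell.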
# NPY-Y1 antag – NPY-Y1 receptor antagonists, primary screen, cell-based | HEK293-CNG Y1 cells, membrane potential fluorescence; NPY at EC95, then isoproterenol | 1% of 200,000 active | inhibition, % at 3.6 µM | AID 1040, 2008;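 active = inhibition above the campaign mean inhibition of all tested compounds plus 3 SD, cut at about 20% in these data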;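 also: 0% = DMSO wells given NPY plus isoproterenol and 100% = isoproterenol alone without NPY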
#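 Benchmarks – high control isoproterenol alone, low control NPY with isoproterenol · Material – HEK293 Y1/CNG channel cell line · Times – dye 3 h, compound 60 min room temperature, stimulation 45 min · Probe or stimulus – NPY (25 nM), isoproterenol (1 µM), Ro 20-1724 (25 µM) · Evaluation – % inhibition of NPY effect · Signal – fluorescence, membrane potential probe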
# NPY2 pot ag – NPY-Y2 potentiators or agonists, primary screen, cell-based; Neuropeptide Y receptor type 2 (Homo sapiens), P49146; cells expressing NPY-Y2, potentiator/agonist read-out; activation, % at 3.6 µM; 0.45% of 220,000 active; in the data active = activation above about 27%;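 also: cells stimulated with NPY near EC25 plus isoproterenol at EC100; 0% = vehicle plus submaximal agonist and 100% = vehicle plus saturating agonist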
# Target sequence (P49146 whole entry, looked up): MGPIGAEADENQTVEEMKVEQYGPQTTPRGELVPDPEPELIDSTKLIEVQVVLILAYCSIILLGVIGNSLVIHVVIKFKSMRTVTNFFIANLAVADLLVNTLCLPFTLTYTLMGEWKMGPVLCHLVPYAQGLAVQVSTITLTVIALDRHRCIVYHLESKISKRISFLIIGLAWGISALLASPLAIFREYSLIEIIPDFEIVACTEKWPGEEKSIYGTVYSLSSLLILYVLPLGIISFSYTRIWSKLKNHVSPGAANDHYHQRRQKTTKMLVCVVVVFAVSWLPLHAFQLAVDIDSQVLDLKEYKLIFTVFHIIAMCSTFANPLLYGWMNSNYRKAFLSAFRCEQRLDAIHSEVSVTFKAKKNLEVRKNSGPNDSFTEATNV
# NPY Y2 blocker – NPY-Y2 receptor antagonists, primary screen, cell-based | AID 793, 2007 | inhibition, % at 2.7 µM | NPY-Y2 expressing cells, antagonist mode | 0.99% of 140,000 active | Neuropeptide Y receptor type 2 (Homo sapiens), P49146; in the data active = inhibition above about 17%;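 also: 0% = vehicle with agonist challenge and 100% = reference antagonist with challenge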
# * hit, by the source's call; · = not tested or not shown.
SMILES,MT stabilizer,NPY1 pot ag,bCat nuc transl,NPY-Y1 antag,NPY2 pot ag,NPY Y2 blocker
Cn1c(SCC(N)=O)nnc1-c1ccc(C(C)(C)C)cc1,2.6,-2.1,0.9,-2.6,1.6,·
Cc1ccc(C)c(NC(=O)C(Sc2nnc(-c3cccs3)o2)c2ccccc2)c1 (centres undefined),3.9,-5.1,0.4,2.6,-6.7,1.0
CC(OC(=O)CCc1c[nH]c2ccccc12)C(=O)c1ccccc1 (centres undefined),2.5,17.5,-0.4,7.5,1.5,·
COc1ccc(C(=O)Nc2ccc(Cl)c(S(=O)(=O)Nc3ccccc3OC)c2)cc1,3.6,-3.3,9.1,0.5,1.9,0.5
Cc1cc(C)c(CSc2ncnc3nc[nH]c23)c(C)c1,2.3,-35.5,56.1*,14.5,-19.1,·
COC(=O)c1ccc(C)c(NS(=O)(=O)c2ccc(OC)cc2)c1,23.7*,6.0,·,12.8,-2.0,6.6
COc1cc(-c2ccc(NC(=O)CN3CCCCC3)c(OC)c2)ccc1NC(=O)CN1CCCCC1,5.2,-29.8,·,0.2,-4.5,3.8
CCCN(CCC)CCCNC(=S)Nc1ccc2nc(N3CCCC3)cc(C)c2c1,3.1,-24.6,1.4,21.7*,-11.5,·
O=C(NN=C1CCCCCCCCCCC1)c1cccc(S(=O)(=O)N2CCOCC2)c1,2.3,19.3,-1.7,-0.4,-3.1,0.7
O=C(NC1CCCCC1)C(c1ccccc1)N(Cc1ccco1)C(=O)Cn1cnc2ccccc21 (centres undefined),6.9,-129.6,-0.1,78.4*,-97.0,55.3*
NC(=O)CSc1nnc(-c2cccs2)n1Cc1ccco1,·,8.5,-0.1,·,-7.5,·
CCCCCCc1nc2ccccc2c(=O)n1NC(=O)c1c(O)c2cccc3c2n(c1=O)CC3,3.5,-4.3,·,-6.7,-14.1,-0.3
C(=C\c1nc2ccccc2[nH]1)/c1ccccc1,40.5*,3.8,·,0.5,-18.3,1.4
COC(=O)COc1cccc2c(=O)n(CC(=O)NCc3ccc(F)cc3)ccc12,20.1*,-11.9,-1.8,5.2,-29.1,·
CCC(C)(C(=O)NC1CCCC1)N(C(=O)c1ccccn1)c1ccccc1 (centres undefined),5.0,-2.6,0.0,6.3,6.2,7.2
CCOc1ccc(/C=C/[N+](=O)[O-])c2ccccc12,2.8,-14.6,1.7,32.1*,-10.7,27.4*
Cc1cc(Cl)ccc1NC(=S)NCc1ccc(S(N)(=O)=O)cc1,3.7,-7.7,0.6,-4.8,-9.9,·
CCN1/C(=C/c2ccc3cc(C)ccc3[n+]2CC)Sc2ccccc21,68.5*,-95.1,0.5,18.1,4.1,9.4
CCN(CC)CCNC(=S)N1CCn2c(nc3ccccc32)C1,2.8,-13.1,-0.7,-3.6,1.0,-0.5
CC(C)NCC(O)COc1ccc(Br)cc1 (centres undefined),2.8,74.7*,0.7,-8.5,53.7*,·
COc1ccc(CN(C(=O)Cn2nnc3ccccc32)C(C(=O)NC(C)(C)C)c2ccco2)cc1 (centres undefined),5.7,-4.0,-5.1,2.0,-1.6,2.4
Cc1ccc(C)c(-n2c3nc(=O)[nH]c(=O)c-3cc3cc([N+](=O)[O-])ccc32)c1,6.9,-14.7,92.6*,5.5,0.3,10.1
O=C(NNC(=O)c1cccc2ccccc12)c1ccc2c(c1)OCO2,·,14.5,-4.9,·,-7.3,·
NS(=O)(=O)c1ccc(CNC(=S)NCc2ccc(Cl)cc2)cc1,11.1*,14.3,1.1,-7.0,16.9,-0.1
CN(C)N1C(N)=C(C#N)C(c2cccc3ccccc23)C2=C1CC(c1ccccc1)CC2=O (centres undefined),11.9*,31.9,12.0,-5.4,16.9,-3.6
SMILES,MT stabilizer,NPY1 pot ag,bCat nuc transl,NPY-Y1 antag,NPY2 pot ag,NPY Y2 blocker
CCOC(=O)C1CCCN(CC(O)COc2ccccc2C(C)=O)C1 (centres undefined),1.1,62.0*,·,-7.0,37.5*,1.7
Cc1ccc(Cl)cc1N1CCN(C(=O)c2cn(C)c(=O)c3c2c2ccccc2n3C)CC1,15.7,-2.1,138.8*,-2.2,-11.1,3.7
Cc1cccc(N2CCN(C(=S)c3ccc(-c4ccccc4[N+](=O)[O-])o3)CC2)c1,23.2*,-42.8,0.8,7.6,-15.6,11.4
CCSc1nc2ccccc2c(=O)n1CCc1ccc(OC)c(OC)c1,·,19.6,0.0,·,-4.5,·
CSc1nc(N(C)NC(=O)c2ccccc2)c2ccccc2n1,32.9*,-25.9,54.0*,-4.1,-33.8,6.0
COc1ccc(C(=O)N2CCN(c3cccc(Cl)c3)CC2)c(OC)c1,43.7*,-14.2,·,-1.6,-7.0,0.9
COC(=O)N(NC(=O)C(O)(CCC(C)C)CCC(C)C)c1ccccc1,2.2,-40.3,-0.5,51.8*,-15.4,26.2*
CCOc1ccc(Oc2c(/C=N/NC(=O)COc3ccccc3OC)c(C)nn2-c2ccccc2)cc1,5.6,-14.7,·,30.3*,-17.5,26.2*
O=C(O)c1ccccc1C(=O)Nc1ccc(S(=O)(=O)NC2CCCCC2)cc1,5.5,9.7,·,0.1,0.5,2.5
O=[N+]([O-])c1ccc(NCCNS(=O)(=O)c2ccccc2)c(C(F)(F)F)c1,0.5,-12.2,0.5,-3.1,5.8,-2.2
N/C(=N\O)c1ccc(Cl)cc1Cl,·,-7.4,-0.6,·,2.2,·
O=[N+]([O-])c1ccc(-c2nc(-c3cccs3)c(-c3cccs3)[nH]2)cc1,2.6,44.2*,·,-16.9,45.4*,-6.4
COc1ccc(C2=NOC(C(=O)N(C)Cc3ccccc3)C2)cc1 (centres undefined),2.4,4.3,-1.2,2.0,-5.9,·
COCC1CCCN(Cc2cn(-c3ccccc3)nc2-c2ccc3c(c2)OCO3)C1 (centres undefined),2.2,65.3*,-0.9,6.4,96.4*,·
C/C(N)=C(/C#N)C(=O)CSc1ncnc2ccccc12,5.7,94.2*,-4.8,-11.3,97.7*,9.3
CCC(C)(C(=O)NC1CCCC1)N(Cc1cccs1)C(C)=O (centres undefined),1.8,-15.6,-5.3,-3.2,7.5,1.8
Cc1cc(C(=O)CSc2nc3ccccc3c(=O)[nH]2)c(C)n1CC1CCCO1 (centres undefined),2.2,-9.5,0.7,0.5,7.8,·
CCn1c(NCc2ccccc2NS(=O)(=O)c2ccc(C)cc2)nc2ccccc21,6.1,4.7,-0.9,2.7,-3.5,0.7
COc1ccc(/C=N/NC(N)=S)cc1OC(=O)c1cccc2ccccc12,35.3*,-15.5,·,5.0,-17.4,9.9
